The text below walks through data of ChEMBL document CHEMBL1144645, “The discovery of highly selective erbB2 (Her2) inhibitors for the treatment of cancer” (Bioorg Med Chem Lett, 2007).

Data set [1] in a line: Clearance in rat at 2 mg/kg, iv. In kind it is ADME, organism-based. On the set-up: dose 2 mg/kg, route intravenous. To be noted: in vivo. The procedure, abridged: (§1)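 Single 2 mg/kg IV dose (HCl salt) to define clearance, volume of distribution and half-life; oral arm given 5 mg/kg in 0.5% methylcellulose to derive bioavailability (F).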
Data set [2] is described as follows: Bioavailability in rat at 5 mg/kg, po. In kind it is ADME, organism-based. To be noted: in vivo. The procedure, abridged:
as §1

Data set [3] is described as follows: Half life in rat at 2 mg/kg, iv after 1 hr. In kind it is ADME, organism-based. Also noted: dose 2 mg/kg, route intravenous. To be noted: in vivo. The procedure, abridged: as §1
The nature of data set [4]: Volume of distribution in rat at 2 mg/kg, iv. In kind it is ADME, organism-based. Also noted: dose 2 mg/kg, route intravenous. To be noted: in vivo, read-out: Vdss. The procedure, abridged:
as §1

Data set [5] has as its target Epidermal growth factor receptor and ErbB2 (HER1 and HER2) (Homo sapiens) (UniProt P04626+P00533). Nature of the data set: Selectivity for erbB2 over EGFR. In kind it is protein assay. The procedure, abridged: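 Cell selectivity: IC50 ratio between two NIH3T3 lines run under identical conditions, one carrying human EGFR and one carrying the EGFR-extracellular/erbB2-intracellular chimera. Each line takes 2 h inhibitor, then 15 min human recombinant EGF. Phosphotyrosine measured with HRP-PY-54 and TMB at 450 nm.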

Data set [6] addresses T1, Receptor tyrosine-protein kinase erbB-2 (Homo sapiens, UniProt P04626). Kind of data set: Inhibition of erbB2 in NH3T3 cells. Type of data set: cell-based. The procedure, abridged: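 NIH3T3 cells expressing a chimera of EGFR extracellular and erbB2 intracellular domains are plated, exposed to inhibitor for 2 h, then stimulated with human recombinant EGF for 15 min. Receptor phosphotyrosine read with HRP-PY-54 antibody and TMB, A450. IC50 is the mean of at least two experiments.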

Data set [7] concerns the target T1, Receptor tyrosine-protein kinase erbB-2. Kind of data set: Inhibition of erbB2 expressed in Sf9 cells. An outline of the steps:
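GST-tagged erbB2 intracellular domain (residues 675–1255) made in baculovirus/Sf9 and purified; ~15 ng enzyme phosphorylates poly(Glu,Tyr) with 1 mM ATP plus inhibitor over 6 min. Phosphotyrosine detected by HRP-PY-54 antibody and TMB, A450. IC50 is the mean of at least two experiments.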

The target in data set [8] is Epidermal growth factor receptor (Homo sapiens) (UniProt P00533). Kind of data set: Inhibition of EGFR.
Data set [9] deals with Insulin receptor (Homo sapiens) (UniProt P06213). Kind of data set: Inhibition of IRK.
In data set [10] the target is Insulin-like growth factor 1 receptor (Homo sapiens) (UniProt P08069). Kind of data set: Inhibition of IGF1R.
The target in data set [11] is Cyclin-dependent kinase 2 (Homo sapiens) (UniProt P24941). Kind of data set: Inhibition of CDK2.
Data set [12] addresses Tyrosine-protein kinase Lck (Homo sapiens) (UniProt P06239). Kind of data set: Inhibition of LCK.
Data set [13] addresses Cyclin-dependent kinase 5 (Homo sapiens) (UniProt Q00535). Nature of the data set: Inhibition of CDK5.
The target of data set [14] is Proto-oncogene tyrosine-protein kinase Src (Homo sapiens) (UniProt P12931). Nature of the data set: Inhibition of cSRC.
The target of data set [15] is Protein kinase C alpha type (Homo sapiens) (UniProt P17252). Nature of the data set: Inhibition of PKCalpha.
In data set [16] the target is Protein kinase C theta type (Homo sapiens) (UniProt Q04759). Nature of the data set: Inhibition of PKCtheta.
Data set [17] deals with Tyrosine-protein kinase Fes/Fps (Homo sapiens) (UniProt P07332). Kind of data set: Inhibition of FES.
The target in data set [18] is T2, Tyrosine-protein kinase JAK3 (Homo sapiens) (UniProt P52333).
T2 sequence (whole entry): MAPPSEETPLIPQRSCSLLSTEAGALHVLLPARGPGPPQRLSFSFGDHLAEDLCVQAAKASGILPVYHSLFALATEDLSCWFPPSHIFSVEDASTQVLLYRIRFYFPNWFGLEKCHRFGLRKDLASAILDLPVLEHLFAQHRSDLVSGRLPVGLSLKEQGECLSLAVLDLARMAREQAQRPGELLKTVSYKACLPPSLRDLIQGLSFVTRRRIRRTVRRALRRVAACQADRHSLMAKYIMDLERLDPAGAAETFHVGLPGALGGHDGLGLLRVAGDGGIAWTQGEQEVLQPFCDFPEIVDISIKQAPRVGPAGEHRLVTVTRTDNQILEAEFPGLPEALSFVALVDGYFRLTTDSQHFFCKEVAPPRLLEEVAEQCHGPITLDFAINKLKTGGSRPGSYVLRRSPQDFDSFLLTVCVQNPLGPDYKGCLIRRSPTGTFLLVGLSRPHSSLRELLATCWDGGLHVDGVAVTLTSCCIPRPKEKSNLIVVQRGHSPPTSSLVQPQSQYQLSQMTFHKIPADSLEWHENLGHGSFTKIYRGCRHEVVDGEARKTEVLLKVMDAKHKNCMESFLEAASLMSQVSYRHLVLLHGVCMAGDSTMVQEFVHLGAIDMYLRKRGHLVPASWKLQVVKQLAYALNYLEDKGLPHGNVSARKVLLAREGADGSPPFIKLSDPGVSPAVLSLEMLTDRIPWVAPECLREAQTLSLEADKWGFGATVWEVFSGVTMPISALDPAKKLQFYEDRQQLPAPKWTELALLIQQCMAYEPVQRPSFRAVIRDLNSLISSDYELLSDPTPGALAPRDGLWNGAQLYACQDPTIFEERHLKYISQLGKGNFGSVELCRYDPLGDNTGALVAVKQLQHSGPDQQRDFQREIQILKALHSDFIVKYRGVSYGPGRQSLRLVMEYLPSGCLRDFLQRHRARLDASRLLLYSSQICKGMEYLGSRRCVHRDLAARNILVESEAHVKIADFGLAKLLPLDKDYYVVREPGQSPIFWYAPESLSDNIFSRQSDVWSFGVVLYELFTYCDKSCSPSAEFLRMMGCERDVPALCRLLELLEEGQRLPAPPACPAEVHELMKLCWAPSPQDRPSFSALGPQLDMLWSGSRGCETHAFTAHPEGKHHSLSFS
Nature of the data set: Inhibition of JAK3.

In data set [19] the target is Platelet-derived growth factor receptor beta (Homo sapiens) (UniProt P09619). Kind of data set: Inhibition of PDGFRB.
The target of data set [20] is cAMP-dependent protein kinase (PKA) (Homo sapiens) (UniProt P22694+P17612+P22612). Nature of the data set: Inhibition of PKA. Type of data set: protein assay.
Data set [21] concerns the target Wee1-like protein kinase (Homo sapiens) (UniProt P30291). Kind of data set: Inhibition of Wee1.
Data set [22] is described as follows: Permeability from apical to basolateral side of Caco-2 cell membrane. Type of data set: ADME, cell-based. Particulars: human, read-out: permeability. Background: Caco-2 monolayers are a common model of the intestinal barrier.

T1 sequence (P04626 whole entry, the tested form may be a part): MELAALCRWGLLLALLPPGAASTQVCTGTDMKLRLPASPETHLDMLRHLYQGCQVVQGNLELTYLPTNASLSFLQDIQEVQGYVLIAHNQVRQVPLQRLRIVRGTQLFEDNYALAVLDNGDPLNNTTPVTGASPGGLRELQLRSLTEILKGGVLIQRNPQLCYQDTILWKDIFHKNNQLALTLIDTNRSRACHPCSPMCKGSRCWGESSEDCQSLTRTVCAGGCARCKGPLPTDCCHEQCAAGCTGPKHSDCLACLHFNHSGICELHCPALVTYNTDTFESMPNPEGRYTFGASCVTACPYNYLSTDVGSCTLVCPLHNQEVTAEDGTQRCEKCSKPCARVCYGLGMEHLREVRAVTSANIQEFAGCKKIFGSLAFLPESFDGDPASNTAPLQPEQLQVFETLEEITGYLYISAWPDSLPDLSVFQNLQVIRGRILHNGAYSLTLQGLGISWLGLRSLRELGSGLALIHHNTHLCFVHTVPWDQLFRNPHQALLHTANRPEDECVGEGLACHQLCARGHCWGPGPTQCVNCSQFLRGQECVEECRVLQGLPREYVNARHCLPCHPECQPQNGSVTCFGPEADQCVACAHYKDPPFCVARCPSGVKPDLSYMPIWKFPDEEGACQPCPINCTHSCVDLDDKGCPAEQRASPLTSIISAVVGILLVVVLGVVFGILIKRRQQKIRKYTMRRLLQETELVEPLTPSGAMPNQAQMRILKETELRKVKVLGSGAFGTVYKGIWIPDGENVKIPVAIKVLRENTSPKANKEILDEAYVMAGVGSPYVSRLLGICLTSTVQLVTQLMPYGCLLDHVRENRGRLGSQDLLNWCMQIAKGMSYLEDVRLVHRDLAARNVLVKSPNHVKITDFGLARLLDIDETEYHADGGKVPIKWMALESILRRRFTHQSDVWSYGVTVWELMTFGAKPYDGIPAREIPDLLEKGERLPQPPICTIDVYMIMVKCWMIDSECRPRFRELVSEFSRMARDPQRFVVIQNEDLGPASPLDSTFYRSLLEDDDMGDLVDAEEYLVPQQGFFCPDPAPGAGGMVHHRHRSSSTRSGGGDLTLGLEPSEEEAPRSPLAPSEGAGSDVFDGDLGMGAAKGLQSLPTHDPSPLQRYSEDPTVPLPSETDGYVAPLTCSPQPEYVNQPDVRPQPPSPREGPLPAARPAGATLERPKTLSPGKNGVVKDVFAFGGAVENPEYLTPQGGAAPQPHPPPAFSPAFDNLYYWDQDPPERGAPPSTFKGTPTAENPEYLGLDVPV
Chain of Epidermal growth factor receptor (Homo sapiens) (P00533 whole entry): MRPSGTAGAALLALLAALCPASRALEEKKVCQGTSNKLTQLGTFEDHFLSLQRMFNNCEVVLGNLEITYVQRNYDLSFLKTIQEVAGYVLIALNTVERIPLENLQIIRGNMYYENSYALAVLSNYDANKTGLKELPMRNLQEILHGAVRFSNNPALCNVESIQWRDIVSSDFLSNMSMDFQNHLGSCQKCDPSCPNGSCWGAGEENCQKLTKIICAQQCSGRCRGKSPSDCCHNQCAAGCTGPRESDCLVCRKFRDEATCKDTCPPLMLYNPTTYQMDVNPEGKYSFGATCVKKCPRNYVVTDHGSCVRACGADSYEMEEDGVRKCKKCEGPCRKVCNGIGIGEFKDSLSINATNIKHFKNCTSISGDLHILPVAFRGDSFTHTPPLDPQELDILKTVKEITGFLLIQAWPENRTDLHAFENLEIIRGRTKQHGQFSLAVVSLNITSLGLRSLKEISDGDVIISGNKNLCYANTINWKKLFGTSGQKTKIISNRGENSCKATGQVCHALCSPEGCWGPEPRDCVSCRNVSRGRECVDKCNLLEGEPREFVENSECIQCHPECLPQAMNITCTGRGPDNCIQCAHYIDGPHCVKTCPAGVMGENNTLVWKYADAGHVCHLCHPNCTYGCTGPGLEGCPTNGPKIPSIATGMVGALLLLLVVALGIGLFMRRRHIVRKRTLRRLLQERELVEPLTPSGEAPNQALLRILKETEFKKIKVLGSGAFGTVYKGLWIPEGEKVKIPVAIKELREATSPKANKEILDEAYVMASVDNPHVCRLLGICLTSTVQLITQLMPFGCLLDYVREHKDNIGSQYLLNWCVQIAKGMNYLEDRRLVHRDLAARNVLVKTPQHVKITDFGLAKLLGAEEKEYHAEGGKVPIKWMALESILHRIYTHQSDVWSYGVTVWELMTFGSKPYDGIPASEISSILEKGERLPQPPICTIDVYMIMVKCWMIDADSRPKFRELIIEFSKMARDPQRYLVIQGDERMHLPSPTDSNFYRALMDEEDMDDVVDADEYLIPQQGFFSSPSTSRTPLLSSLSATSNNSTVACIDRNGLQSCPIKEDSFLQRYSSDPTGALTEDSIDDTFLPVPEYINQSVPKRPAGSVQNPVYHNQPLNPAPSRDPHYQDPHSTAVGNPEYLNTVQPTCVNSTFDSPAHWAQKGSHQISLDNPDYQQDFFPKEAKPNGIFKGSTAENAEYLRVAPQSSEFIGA
Chain of Protein kinase C theta type (Homo sapiens) (Q04759 whole entry, looked up): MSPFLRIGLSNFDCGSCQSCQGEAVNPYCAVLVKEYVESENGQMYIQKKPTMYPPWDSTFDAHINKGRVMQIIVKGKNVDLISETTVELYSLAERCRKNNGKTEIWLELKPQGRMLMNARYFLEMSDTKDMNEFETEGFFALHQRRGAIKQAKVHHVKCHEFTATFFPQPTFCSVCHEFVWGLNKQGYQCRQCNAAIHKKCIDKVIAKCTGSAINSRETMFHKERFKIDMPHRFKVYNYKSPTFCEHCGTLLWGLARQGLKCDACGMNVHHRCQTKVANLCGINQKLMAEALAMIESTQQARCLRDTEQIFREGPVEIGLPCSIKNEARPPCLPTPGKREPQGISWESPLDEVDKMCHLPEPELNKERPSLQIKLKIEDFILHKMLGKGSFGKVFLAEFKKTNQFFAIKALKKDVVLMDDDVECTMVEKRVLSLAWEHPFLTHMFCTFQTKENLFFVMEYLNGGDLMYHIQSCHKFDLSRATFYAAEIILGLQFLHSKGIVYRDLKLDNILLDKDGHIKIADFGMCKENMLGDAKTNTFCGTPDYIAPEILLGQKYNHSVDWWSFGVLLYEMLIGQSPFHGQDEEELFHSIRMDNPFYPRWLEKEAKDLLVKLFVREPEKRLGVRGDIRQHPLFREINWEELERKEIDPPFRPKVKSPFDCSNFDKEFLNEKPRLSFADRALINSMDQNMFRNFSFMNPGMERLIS
Chain of Platelet-derived growth factor receptor beta (Homo sapiens) (P09619 whole entry): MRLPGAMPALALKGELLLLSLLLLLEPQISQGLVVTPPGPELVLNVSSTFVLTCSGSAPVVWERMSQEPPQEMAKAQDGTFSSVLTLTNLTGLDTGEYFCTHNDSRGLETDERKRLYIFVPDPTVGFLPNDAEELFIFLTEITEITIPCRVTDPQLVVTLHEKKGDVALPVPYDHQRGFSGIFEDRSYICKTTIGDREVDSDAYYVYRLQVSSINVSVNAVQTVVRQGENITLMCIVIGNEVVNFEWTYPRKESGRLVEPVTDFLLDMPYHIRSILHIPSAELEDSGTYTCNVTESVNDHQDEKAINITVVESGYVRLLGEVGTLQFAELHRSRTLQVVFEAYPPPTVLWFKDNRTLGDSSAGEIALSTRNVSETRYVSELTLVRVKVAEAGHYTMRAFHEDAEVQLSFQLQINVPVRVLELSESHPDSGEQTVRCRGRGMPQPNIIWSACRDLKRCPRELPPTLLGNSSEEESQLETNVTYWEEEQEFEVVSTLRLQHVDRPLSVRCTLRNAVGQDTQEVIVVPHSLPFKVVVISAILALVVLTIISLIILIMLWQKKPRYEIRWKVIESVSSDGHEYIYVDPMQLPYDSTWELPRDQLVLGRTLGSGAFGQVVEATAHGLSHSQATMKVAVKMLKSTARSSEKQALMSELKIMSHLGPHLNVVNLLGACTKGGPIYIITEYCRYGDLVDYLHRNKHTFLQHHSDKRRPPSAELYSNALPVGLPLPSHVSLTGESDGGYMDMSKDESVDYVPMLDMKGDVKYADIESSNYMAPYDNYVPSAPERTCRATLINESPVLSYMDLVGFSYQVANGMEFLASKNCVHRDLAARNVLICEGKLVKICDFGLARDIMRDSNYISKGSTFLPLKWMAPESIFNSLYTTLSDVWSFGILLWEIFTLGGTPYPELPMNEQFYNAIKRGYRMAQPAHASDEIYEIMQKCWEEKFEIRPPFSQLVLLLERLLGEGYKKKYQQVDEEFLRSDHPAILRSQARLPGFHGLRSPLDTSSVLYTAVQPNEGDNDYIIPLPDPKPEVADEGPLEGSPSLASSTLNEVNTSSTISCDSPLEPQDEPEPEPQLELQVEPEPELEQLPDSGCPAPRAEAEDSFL
Chain of Proto-oncogene tyrosine-protein kinase Src (Homo sapiens) (P12931 2-536 limits assumed): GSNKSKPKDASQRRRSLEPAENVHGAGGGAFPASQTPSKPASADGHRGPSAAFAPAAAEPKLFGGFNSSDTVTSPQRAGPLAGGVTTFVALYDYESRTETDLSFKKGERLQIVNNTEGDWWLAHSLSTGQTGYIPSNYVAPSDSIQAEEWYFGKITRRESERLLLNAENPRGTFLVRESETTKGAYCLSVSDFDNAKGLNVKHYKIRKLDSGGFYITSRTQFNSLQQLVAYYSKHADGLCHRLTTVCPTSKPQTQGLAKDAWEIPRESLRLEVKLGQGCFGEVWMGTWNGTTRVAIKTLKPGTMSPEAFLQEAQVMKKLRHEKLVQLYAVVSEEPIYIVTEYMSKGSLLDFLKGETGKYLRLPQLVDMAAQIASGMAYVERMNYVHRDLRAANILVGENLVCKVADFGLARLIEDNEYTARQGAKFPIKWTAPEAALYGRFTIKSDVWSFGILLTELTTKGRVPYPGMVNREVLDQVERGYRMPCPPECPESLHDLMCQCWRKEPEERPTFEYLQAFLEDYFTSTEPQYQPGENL
Chain of Cyclin-dependent kinase 5 (Homo sapiens) (Q00535 whole entry, looked up): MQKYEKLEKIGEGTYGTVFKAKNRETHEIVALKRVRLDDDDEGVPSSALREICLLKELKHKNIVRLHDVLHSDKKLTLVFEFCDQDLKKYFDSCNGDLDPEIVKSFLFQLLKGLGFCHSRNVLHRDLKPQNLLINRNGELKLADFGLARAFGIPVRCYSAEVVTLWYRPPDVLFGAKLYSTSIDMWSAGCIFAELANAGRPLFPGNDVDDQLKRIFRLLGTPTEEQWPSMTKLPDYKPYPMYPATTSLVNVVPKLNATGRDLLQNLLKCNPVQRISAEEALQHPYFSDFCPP

As to `Cc1cc(Nc2ncnc3cnc(N4CCOCC4)cc23)ccc1OC1CCN(C(=O)C2CCCC2)CC1`, the clearance (in general, the volume of plasma or blood freed of the substance per unit of time) in [1] was found to be 2.5 mL/min/kg. Further, the bioavailability (in general, dose-corrected exposure relative to a reference, in per cent) in data set [2] stood at 54%. For the same compound, the half-life (usually the time needed for the level to fall by half in the phase considered) in data set [3] is 1 h. In addition, the Vd in [4] came to 0.2 L/kg. Besides, the Selectivity ratio in [5] is greater than 300. Further, the results for the IC50 in [6] and in data set [7] were 33 nM and 18 nM, respectively.

On to `Cc1cc(Nc2ncnc3cnc(N4CCOCC4)cc23)ccc1Oc1ccc(C(=O)NCC(C)(C)C)cc1`, for which the Activity in data set [8], in data set [9], in data set [10], in data set [11], in [12] and in data set [13] was greater than 10 µM in each case. Also, the Activity in data set [14], in data set [15], in data set [16], in data set [17], in data set [18] and in data set [19] was greater than 10 µM throughout. Besides, the Activity in data set [20] and in data set [21] was greater than 10 µM throughout. Further, the Selectivity ratio in [5] was greater than 410. Also, the IC50 – broadly, the concentration needed to halve the response being measured – in [6] is 24 nM; in data set [7], 21 nM. In data set [22], the Papp A→B stood at 15.4 ×10⁻⁶ cm/s.

As for `COCC(=O)NCC#Cc1ccc2ncnc(Nc3ccc(OC4CCN(C(=O)c5cccc(Cl)c5)CC4)c(C)c3)c2c1`, the Selectivity ratio in data set [5] is 92. The IC50 in data set [6] is 75 nM; in [7] it was 210 nM.

With `Cc1cc(Nc2ncnc3cnc(N4CCN(C)CC4)cc23)ccc1Oc1ccc(C(=O)NCC(C)(C)C)cc1`, the Selectivity ratio in data set [5] was greater than 660. Also, the values for the IC50 in data set [6] and in data set [7] were 15 nM and 130 nM, respectively.

For the compound `COCC(=O)NCC#Cc1ccc2ncnc(Nc3ccc(Oc4ccc(C(=O)NCC(C)(C)C)cc4)c(C)c3)c2c1`, the Selectivity ratio in data set [5] is 200. The IC50 in [6] was 23 nM; in data set [7], 140 nM.

For `COCC(=O)NCC#Cc1ccc2ncnc(Nc3ccc(Oc4cccc(C(=O)NC5CCC5)c4)c(C)c3)c2c1`, the Selectivity ratio in data set [5] is greater than 64. For the same compound, the IC50 in data set [6] is 160 nM; in [7], 230 nM.
